Results of several laboratories.
Each line is one published result; the experiments were not run side by side.
Cell line: Vero
Observed: cell growth or viability

Structure (SMILES)	technique	time	IC50
Oc1ccccc1C1CC(c2ccc(Nc3nnc(-c4ccc(Cl)cc4)c4ccccc34)cc2)=NN1 (stereo not drawn)	–	–	4.11 µM
CCOC(=O)c1ccc(NC(=O)Cn2c(=O)c3cc(I)ccc3n(Cc3ccccc3)c2=O)cc1	–	–	49.1 µM
Cc1ccc2c(-c3cc4c(CN5CCN(Cc6ccccn6)CC5)cnc(C)c4o3)cc(=O)oc2c1	MTT	72 h	60.4 µM
COc1ccc(NC(=O)C2=C(C)NC(C)=C(C(=O)Nc3ccc(OC)cc3OC)C2c2ccco2)c(OC)c1	MTT	–	51.6 µM
COC(=O)c1ccc(NC(=O)Cn2c(=O)c3cc(I)ccc3n(Cc3ccccc3)c2=O)cc1	–	–	50.2 µM
COc1ccc(NC(=O)C2=C(C)NC(C)=C(C(=O)Nc3cc(OC)c(Cl)cc3OC)C2c2ccco2)c(OC)c1 (stereo not drawn)	MTT	–	68.1 µM
O=C(CN1C(=O)SC(=Cc2ccc(Cl)cc2Cl)C1=O)Nc1ccc(C(=O)NNC(=O)c2ccccc2)cc1	MTS	–	3.97 µM
COc1ccc(NC(=O)C2=C(C)NC(C)=C(C(=O)Nc3cc(OC)c(Cl)cc3OC)C2c2ccc(Cl)cc2)c(OC)c1 (stereo not drawn)	MTT	–	54 µM
Cc1cc(C)n(-c2ccc(NC(=O)Cn3c(=O)c4cc(I)ccc4n(Cc4ccccc4)c3=O)cc2)n1	–	–	45.5 µM
COc1cc(NC(=O)C2=C(C)NC(C)=C(C(=O)Nc3cc(OC)c(Cl)cc3OC)C2c2cccc(Cl)c2)c(OC)cc1Cl	MTT	–	28.4 µM
S=c1nc(-c2ccc(Nc3nnc(-c4ccc(Cl)cc4)c4ccccc34)cc2)cc(-c2ccccc2)[nH]1	–	–	4.12 µM
C=CCn1c(=O)n(CC(=O)Nc2ccc(-n3nc(C)cc3C)cc2)c(=O)c2cc(I)ccc21	–	–	43.4 µM
COc1ccc(NC(=O)C2=C(C)NC(C)=C(C(=O)Nc3cc(OC)c(Cl)cc3OC)C2c2ccccc2)c(OC)c1 (stereo not drawn)	MTT	–	59.6 µM
Clc1ccc(-c2nnc(Nc3ccc(C4=NNC(c5ccccc5)C4)cc3)c3ccccc23)cc1 (stereo not drawn)	–	–	4.75 µM
C#Cc1cccc(Nc2ncnc3cc(OCCOC)c(OCCOC)cc23)c1	MTT	72 h	67 µM
O=c1nc(-c2ccc(Nc3nnc(-c4ccc(Cl)cc4)c4ccccc34)cc2)cc(-c2ccccc2)[nH]1	–	–	4 µM
COc1ccc(NC(=O)C2=C(C)NC(C)=C(C(=O)Nc3ccc(OC)cc3OC)C2c2ccc(Cl)cc2)c(OC)c1	MTT	–	76.4 µM
Cc1ncc(CN2CCN(Cc3ccccn3)CC2)c2cc(C(=O)c3ccc4c(c3)OCCO4)oc12	MTT	72 h	50.1 µM
